We go through eight compounds from article PMC9076119 (RSC Advances, 2019).

Like-named read-outs stand apart in the source and are kept apart here.

In one test the test system is P. falciparum strain 3D7. The test can be described thus: P. falciparum growth inhibition assay. The format is cell-based, Plasmodium falciparum. In short, it runs like this:
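3D7 parasites kept in human erythrocytes (4% hematocrit) in RPMI with 0.5% albumax and synchronized by repeated sorbitol treatment. Assay wells used complete medium, 2% hematocrit and parasitemia ≤1%. Test compound (0–100 μM final) was added to 8–10 h rings, with a DMSO solvent control. Growth ran 52 h, then SYBR green DNA fluorescence was read. Triplicate wells; experiment repeated twice.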

The next test relates to 3D7 Plasmodium parasites. The test can be described thus: Effect on parasite morphology and development. It is filed as cell-based, Plasmodium falciparum. The note with it: at their IC50 value concentration, ring stage (8–10 h) 3D7 parasites treated. Summed up: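 Sorbitol-synchronised P. falciparum 3D7 cultured in human erythrocytes (4% hematocrit) in RPMI with 0.5% albumax. Ring-stage (8–10 h) parasites treated with test compound, E-64 or solvent alone as control. Light microscopy of parasitized RBCs at several time points after treatment, following progression from ring to trophozoite to schizont to merozoites and reinvasion of fresh RBCs as new rings.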

The mark [1] stands for this setting: Plasmodium falciparum, 3D7, read-out: Inhibition of P. falciparum EC50, 3D7 culture, ring stage 8–10 h, 52 h growth, SYBR green.

As to `Fc1ccccc1-n1cc(COc2ccnc3cc(Cl)ccc23)nn1` [Compound T5, 7-Chloro-4-{[1-(2-fluorophenyl)-1H-1,2,3-triazol-4-yl]methoxy} quinoline], the EC50 (in general, the concentration giving half of the maximal effect) in the test on P. falciparum strain 3D7 (setting [1]) was 49.5 µM; in the test on P. falciparum strain 3D7 (read-out: Inhibition of P. falciparum EC50, 3D7 culture, ring stage 8–10 h, 52 h growth, SYBR green), 66.6 µM.
In the case of `Cc1ccccc1-n1cc(COc2ccnc3cc(Cl)ccc23)nn1` [Compound T9, 7-Chloro-4-{[1-(2-methylphenyl)-1H-1,2,3-triazol-4-yl]methoxy} quinoline], the EC50 in the test on P. falciparum strain 3D7 (setting [1]) is 147 µM.
Take `COc1ccc(-n2cc(COc3ccnc4cc(Cl)ccc34)nn2)cc1` [Compound T8, 7-Chloro-4-{[1-(4-methoxyphenyl)-1H-1,2,3-triazol-4-yl]methoxy} quinoline]: the EC50 with P. falciparum strain 3D7 (setting [1]) is 51.7 µM.
Still for that read-out and setting: with `Clc1ccc2c(OCc3cn(-c4ccccc4)nn3)ccnc2c1` [Compound T10, 7-Chloro-4-[(1-phenyl-1H-1,2,3-triazol-4-yl)methoxy] quinoline] the figure was around 57.6 µM.
Regarding `Fc1ccc(-n2cc(COc3ccnc4cc(Cl)ccc34)nn2)cc1` [Compound T6, 7-Chloro-4-{[1-(4-fluorophenyl)-1H-1,2,3-triazol-4-yl]methoxy} quinoline], the EC50 with P. falciparum strain 3D7 (setting [1]) is around 57.9 µM.
On the same count and under the same terms, under `FC(F)(F)c1cccc(-n2cc(COc3ccnc4cc(Cl)ccc34)nn2)c1` [Compound T1, 7-Chloro-4-({1-[3-(trifluoromethyl)phenyl]-1H-1,2,3-triazol-4yl}methoxy) quinoline] stands 49.5 µM.
For `Fc1ccc(-n2cc(COc3ccnc4cc(Cl)ccc34)nn2)cc1F` [Compound T4, 7-Chloro-4-{[1-(3,4-difluorophenyl)-1H-1,2,3-triazol-4-yl]methoxy} quinoline], in the test on P. falciparum strain 3D7 (setting [1]), the concentration giving a half-maximal response (EC50) was determined as 21.9 µM. For the same compound, the New ring formation result in the test on 3D7 Plasmodium parasites is on record as “few new rings”.
In the case of `O=[N+]([O-])c1ccc(-n2cc(COc3ccnc4cc(Cl)ccc34)nn2)cc1` [Compound T7, 7-Chloro-4-{[1-(4-nitrophenyl)-1H-1,2,3-triazol-4-yl]methoxy} quinoline], the EC50 with P. falciparum strain 3D7 (setting [1]) amounted to 49.9 µM. For the same compound, the New ring formation result in the test with 3D7 Plasmodium parasites is “few new rings”.
